How the values were obtained:
[1] = molecular target: T1, Aldo-keto reductase family 1 member C3 (Homo sapiens) (UniProt P42330); test: Inhibition of human recombinant AKR1C3 assessed as 1-acenaphthenol oxidation at 400 uM by spectrophotometry
T1 sequence (whole entry): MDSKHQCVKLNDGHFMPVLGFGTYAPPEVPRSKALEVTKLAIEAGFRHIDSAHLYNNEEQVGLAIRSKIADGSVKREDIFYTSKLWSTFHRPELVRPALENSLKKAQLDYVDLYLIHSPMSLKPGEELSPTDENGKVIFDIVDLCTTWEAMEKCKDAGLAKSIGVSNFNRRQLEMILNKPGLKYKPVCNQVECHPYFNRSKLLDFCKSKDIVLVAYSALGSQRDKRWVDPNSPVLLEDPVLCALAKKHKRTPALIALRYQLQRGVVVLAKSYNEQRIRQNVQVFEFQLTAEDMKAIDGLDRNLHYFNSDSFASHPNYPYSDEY

[2] = molecular target: T2, Aldo-keto reductase family 1 member C1 (Homo sapiens) (UniProt Q04828); test: Inhibition of human recombinant AKR1C1 assessed as 1-acenaphthenol oxidation at 400 uM by spectrophotometry
T2 sequence (whole entry): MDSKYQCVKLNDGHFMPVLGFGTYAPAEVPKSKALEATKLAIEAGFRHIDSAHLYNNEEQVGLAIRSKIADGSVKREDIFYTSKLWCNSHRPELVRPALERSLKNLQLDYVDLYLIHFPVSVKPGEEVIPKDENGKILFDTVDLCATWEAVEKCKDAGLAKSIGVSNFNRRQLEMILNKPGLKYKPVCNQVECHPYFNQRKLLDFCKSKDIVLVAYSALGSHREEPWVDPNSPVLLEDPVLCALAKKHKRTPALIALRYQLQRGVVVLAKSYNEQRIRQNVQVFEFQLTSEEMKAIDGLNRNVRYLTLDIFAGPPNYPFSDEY
How it was run: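 Recombinant AKR1C1 (0.3 μM) oxidizing 30 μM 1-acenaphthenol with 2.3 mM NAD+ in 100 mM phosphate pH 9.0, 0.005% triton X-114, 5% DMSO. NADH increase was followed at 340 nm.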

[3] = molecular target: T3, Aldo-keto reductase family 1 member C3 (Homo sapiens, UniProt P42330); test: Inhibition of human recombinant AKR1C3 assessed as 1-acenaphthenol oxidation by spectrophotometry
T3 sequence (P42330 whole entry): T1 sequence (whole entry)
How it was run: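 NADH formation was monitored at 340 nm using initial velocities. IC50 was read graphically from log10[inhibitor] versus % inhibition. Ki was derived by Cheng-Prusoff for competitive inhibition.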

[4] = molecular target: T4, Aldo-keto reductase family 1 member C1 (Homo sapiens, UniProt Q04828); test: Inhibition of human recombinant AKR1C1 assessed as 1-acenaphthenol oxidation by spectrophotometry
T4 sequence (Q04828 whole entry): T2 sequence (whole entry)

[5] = molecular target: T2, Aldo-keto reductase family 1 member C1 (Homo sapiens); test: Inhibition of human recombinant AKR1C1 assessed as S-tetralol oxidation at 300 uM by micro plate fluorescence reader based assay
How it was run: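 Buffer was 100 mM K3PO4 pH 7.0 with 200 μM NADP+ and 4% DMSO final. Inhibitor was tested at 300 μM, in quadruplicate. Rates are initial velocities.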

[6] = molecular target: T5, Aldo-keto reductase family 1 member C4 (Homo sapiens) (UniProt P17516); test: Inhibition of human recombinant AKR1C4 assessed as S-tetralol oxidation at 300 uM by micro plate fluorescence reader based assay
T5 sequence (whole entry): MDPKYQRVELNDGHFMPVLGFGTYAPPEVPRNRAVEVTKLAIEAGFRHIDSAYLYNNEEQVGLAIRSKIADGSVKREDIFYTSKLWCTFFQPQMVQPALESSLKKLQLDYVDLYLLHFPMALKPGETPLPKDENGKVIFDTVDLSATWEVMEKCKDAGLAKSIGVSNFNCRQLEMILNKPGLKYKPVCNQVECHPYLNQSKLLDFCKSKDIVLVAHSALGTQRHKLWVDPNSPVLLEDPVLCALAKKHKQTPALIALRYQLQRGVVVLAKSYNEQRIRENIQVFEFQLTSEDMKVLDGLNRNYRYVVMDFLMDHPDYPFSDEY
How it was run: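 NADPH production was measured fluorometrically. Inhibitor was tested at 300 μM, quadruplicate wells. Inhibition was taken from initial velocities.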

[7] = molecular target: T3, Aldo-keto reductase family 1 member C3; test: Inhibition of human recombinant AKR1C3 assessed as S-tetralol oxidation by micro plate fluorescence reader based assay
How it was run: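 Fluorometric plate-reader read-out of NADPH formation as initial velocity. Each inhibitor concentration run in quadruplicate. IC50 from fit to y = range/(1+I/IC50)^s + background.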

[8] = molecular target: T3, Aldo-keto reductase family 1 member C3; test: Competitive inhibition of human recombinant AKR1C3 assessed as S-tetralol oxidation by Cheng-Prusoff equation analysis
How it was run: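 NADPH formation followed fluorometrically; initial velocities measured in quadruplicate per inhibitor concentration. IC50 fitted as y = range/(1+I/IC50)^s + background, then converted to Ki with the Cheng-Prusoff equation for competitive inhibition.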

Row | inhibition [1] [%] | inhibition [2] [%] | Ki [3] [µM] | SMILES | also measured
1 | 33.1 | 47.4 |  | Cc1ccc(NC(=O)c2cccnc2)c(C(=O)O)c1 | 
2 |  | < 10 | 82 | Cc1cc(C(=O)Nc2ccc(O)c(C(=O)O)c2)oc1C | 
3 |  | 39.5 | 144 | Cc1cc(Nc2cc(C(=O)O)ccc2C)nc(C)n1 | 
4 | 10.8 | < 10 |  | Cc1cccc(C(=O)Nc2ccccc2C(N)=O)c1 | 
5 |  |  | 44 | O=C(O)CCNc1cc2ccccc2cc1C(=O)O | 
6 |  |  | 76 | O=C1COc2ccc(C(=O)c3ccccc3)cc2CN1 | 
7 |  | 43.5 | 32 | O=C1CCC2(c3ccccc3)Nc3ccccc3N12 (stereo not drawn) | IC50 [7]: 5460 nM; Ki [8]: 2730 nM
8 |  |  | 148 | O=C(O)CCNS(=O)(=O)c1ccc2ccccc2c1 | 
9 |  |  | 54 | O=C(O)c1cc(-c2cccc(O)c2)nc2ccccc12 | 
10 |  | < 10 | 118 | O=C(NCc1cc(=O)[nH]cn1)c1cc2ccccn2n1 | 
11 | 48.8 | 30.1 |  | O=C(O)c1cc(NC(=O)c2ccccc2F)ccc1O | 

The remaining lines, values behind:

Row | SMILES | inhibition [1] [%] | inhibition [2] [%] | Ki [3] [µM] | also measured
12 | O=C(O)c1ccc(CNCc2ccccn2)cc1 | 51.2 | < 10 |  | 
13 | O=C(O)CNC=C1C(=O)CC(c2ccccc2)CC1=O (stereo not drawn) | 18.4 |  |  | 
14 | O=CN1CCN(C(=O)c2ccc3ccccc3c2)CC1 | 46.7 |  |  | Ki [4]: 64 µM
15 | NC(=O)c1ccccc1NC(=O)c1ccncc1 | 17.8 | 22.5 |  | 
16 | Cc1ccc(S(=O)(=O)Nc2cccc(C(=O)O)c2)cc1 |  | 43.1 | 111 | 
17 | CC(=O)Nc1ccc(C(C#N)c2ccccc2)cc1 (stereo not drawn) |  |  | 87 | 
18 | CN(c1ccc(C(=O)O)cc1)S(=O)(=O)c1ccccc1 |  |  | 148 | 
19 | Cc1ccn(Cc2cc(C(=O)O)c3ccccc3n2)n1 |  |  | 117 | 
20 | O=C(CSc1ncnc2[nH]cnc12)Nc1ccccn1 | 44.3 |  |  | Ki [4]: 69 µM
21 | O=C(O)c1cccc(NCC(=O)c2ccccc2)c1 |  | 44.8 | 72 | 
22 | Cc1oc(C(N)=O)cc1COc1ccccc1C(N)=O | 53.4 |  |  | Ki [4]: 122 µM
23 | O=C(CC1SC(=O)NC1=O)Nc1ccccc1O (stereo not drawn) |  | < 10 | 2 | inhibition [5]: 37%; inhibition [6]: 35%; IC50 [7]: 213 nM; Ki [8]: 107 nM
24 | NC(=O)c1ccccc1/N=C/c1cccc(O)c1 |  | < 10 | 36 | 
25 | O=C(O)c1cccc(Nc2nc3ccccc3[nH]2)c1 |  | < 10 | 142 | 

Source: ChEMBL document CHEMBL2169790, “Selective inhibitors of aldo-keto reductases AKR1C1 and AKR1C3 discovered by virtual screening of a fragment library” (J Med Chem, 2012)
